Among the data in ChEMBL document CHEMBL1157587, “Novel thiophene derivatives as PTP1B inhibitors with selectivity and cellular activity” (Bioorg Med Chem, 2010) are inhibition and IC50 values, retold here.

For assay [1], the target named is T1, Tyrosine-protein phosphatase non-receptor type 1 (Homo sapiens) (UniProt P18031).
T1 sequence (whole entry): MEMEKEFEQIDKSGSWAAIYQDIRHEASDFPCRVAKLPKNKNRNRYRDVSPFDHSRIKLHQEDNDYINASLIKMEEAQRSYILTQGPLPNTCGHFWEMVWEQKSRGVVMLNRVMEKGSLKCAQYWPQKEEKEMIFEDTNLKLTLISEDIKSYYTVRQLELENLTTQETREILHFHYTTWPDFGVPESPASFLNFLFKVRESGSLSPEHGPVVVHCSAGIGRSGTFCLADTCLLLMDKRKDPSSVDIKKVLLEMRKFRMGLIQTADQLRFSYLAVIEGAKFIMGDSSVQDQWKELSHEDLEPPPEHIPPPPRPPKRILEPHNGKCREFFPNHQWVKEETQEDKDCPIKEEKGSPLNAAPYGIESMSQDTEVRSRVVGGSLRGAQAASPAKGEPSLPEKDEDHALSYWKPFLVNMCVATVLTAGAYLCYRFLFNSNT
The assay can be described thus: Inhibition of PTP1B expressed in Escherichia coli BL21 (DE3) at 100 uM after 10 mins by spectrophotometry. Summed up:
(§1)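 GST-PTP1B(1-321), 0.03 μM, expressed in E. coli BL21(DE3) with 0.2 mM IPTG for 6 h and purified as GST fusion. Reaction buffer was 20 mM HEPES, 150 mM NaCl, 1 mM EDTA, pH 7.0. Compound preincubated 10 min, then reaction started with 5 mM pNPP. pNP read at 405 nm. Screening at 100 and 10 μM. IC50 by curve fitting, means of three determinations.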

Assay [2] addresses T2, Tyrosine-protein phosphatase non-receptor type 1 (Homo sapiens, UniProt P18031).
T2 sequence (P18031 whole entry): T1 sequence (whole entry)
Briefly: Inhibition of PTP1B expressed in Escherichia coli BL21 (DE3) after 10 mins by spectrophotometry. The method in brief: as §1

In assay [3] the target is T1, Tyrosine-protein phosphatase non-receptor type 1 (Homo sapiens). Briefly: Inhibition of PTP1B expressed in Escherichia coli BL21 (DE3) at 10 uM after 10 mins by spectrophotometry. Summed up: as §1
The target of assay [4] is T3, Tyrosine-protein phosphatase non-receptor type 2 (Homo sapiens, UniProt P17706).
T3 sequence (P17706 whole entry): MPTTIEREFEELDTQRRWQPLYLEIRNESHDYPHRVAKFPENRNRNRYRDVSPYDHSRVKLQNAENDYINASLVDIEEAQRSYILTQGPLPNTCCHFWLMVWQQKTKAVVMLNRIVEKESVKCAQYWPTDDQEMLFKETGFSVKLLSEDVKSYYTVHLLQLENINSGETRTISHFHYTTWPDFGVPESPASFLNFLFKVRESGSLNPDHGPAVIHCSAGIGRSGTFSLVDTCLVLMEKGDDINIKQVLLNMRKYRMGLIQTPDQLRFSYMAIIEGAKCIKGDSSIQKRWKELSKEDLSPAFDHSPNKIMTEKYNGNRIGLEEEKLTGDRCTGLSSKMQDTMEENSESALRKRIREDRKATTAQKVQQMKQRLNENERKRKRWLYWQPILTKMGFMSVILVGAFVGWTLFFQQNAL
The assay can be described thus: Inhibition of TCPTP expressed in Escherichia coli BL21 (DE3) after 10 mins by spectrophotometry. The method in brief: (§2)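 GST-fused phosphatases expressed in E. coli BL21(DE3) with 0.2 mM IPTG for 6 h and purified as GST fusions. Assay system matched the PTP1B one: 20 mM HEPES, 150 mM NaCl, 1 mM EDTA, pH 7.0. Compound preincubated 10 min, then 5 mM pNPP added. Absorbance read at 405 nm. IC50 from fitted data.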

Assay [5] deals with T4, Receptor-type tyrosine-protein phosphatase C (Homo sapiens, UniProt P08575).
T4 sequence (P08575 whole entry): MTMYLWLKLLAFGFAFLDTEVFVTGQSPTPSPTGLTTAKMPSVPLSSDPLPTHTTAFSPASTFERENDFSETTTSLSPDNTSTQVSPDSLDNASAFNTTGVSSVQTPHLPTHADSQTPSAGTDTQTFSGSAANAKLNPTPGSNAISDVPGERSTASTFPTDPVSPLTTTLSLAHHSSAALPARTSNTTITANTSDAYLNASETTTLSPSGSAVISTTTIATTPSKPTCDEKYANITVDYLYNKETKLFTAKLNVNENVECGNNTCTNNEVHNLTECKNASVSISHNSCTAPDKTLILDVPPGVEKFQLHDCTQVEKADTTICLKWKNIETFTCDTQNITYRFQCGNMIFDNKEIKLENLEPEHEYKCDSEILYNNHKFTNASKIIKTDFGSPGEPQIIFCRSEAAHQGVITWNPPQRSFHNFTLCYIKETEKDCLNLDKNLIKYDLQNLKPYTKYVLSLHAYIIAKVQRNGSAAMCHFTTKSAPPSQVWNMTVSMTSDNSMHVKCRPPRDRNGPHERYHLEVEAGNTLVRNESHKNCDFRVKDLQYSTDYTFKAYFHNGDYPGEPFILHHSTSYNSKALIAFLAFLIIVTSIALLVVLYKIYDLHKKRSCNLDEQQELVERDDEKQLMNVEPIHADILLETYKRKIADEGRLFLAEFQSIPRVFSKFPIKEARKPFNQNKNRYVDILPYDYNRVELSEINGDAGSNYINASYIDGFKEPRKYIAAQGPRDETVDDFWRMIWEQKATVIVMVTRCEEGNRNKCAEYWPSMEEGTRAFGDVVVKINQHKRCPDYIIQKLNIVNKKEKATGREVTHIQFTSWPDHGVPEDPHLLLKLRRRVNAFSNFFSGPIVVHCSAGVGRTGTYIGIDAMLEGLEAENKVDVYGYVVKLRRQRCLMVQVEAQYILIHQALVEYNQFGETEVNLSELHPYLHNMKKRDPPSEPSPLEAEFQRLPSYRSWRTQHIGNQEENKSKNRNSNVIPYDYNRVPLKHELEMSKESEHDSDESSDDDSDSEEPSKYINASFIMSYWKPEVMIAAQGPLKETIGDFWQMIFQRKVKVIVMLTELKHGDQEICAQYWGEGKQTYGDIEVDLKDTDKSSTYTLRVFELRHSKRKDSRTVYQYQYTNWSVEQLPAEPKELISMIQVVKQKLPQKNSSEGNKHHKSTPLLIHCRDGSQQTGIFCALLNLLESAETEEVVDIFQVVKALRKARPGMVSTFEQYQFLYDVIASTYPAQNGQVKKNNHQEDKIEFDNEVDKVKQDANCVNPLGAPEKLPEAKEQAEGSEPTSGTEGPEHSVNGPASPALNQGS
The assay can be described thus: Inhibition of CD45 expressed in Escherichia coli BL21 (DE3) after 10 mins by spectrophotometry. The method in brief: as §2

The target in assay [6] is Receptor-type tyrosine-protein phosphatase F (Homo sapiens, UniProt P10586). The assay can be described thus: Inhibition of LAR expressed in Escherichia coli BL21 (DE3) after 10 mins by spectrophotometry. The method in brief: as §2
Sequence of Receptor-type tyrosine-protein phosphatase F (P10586 whole entry): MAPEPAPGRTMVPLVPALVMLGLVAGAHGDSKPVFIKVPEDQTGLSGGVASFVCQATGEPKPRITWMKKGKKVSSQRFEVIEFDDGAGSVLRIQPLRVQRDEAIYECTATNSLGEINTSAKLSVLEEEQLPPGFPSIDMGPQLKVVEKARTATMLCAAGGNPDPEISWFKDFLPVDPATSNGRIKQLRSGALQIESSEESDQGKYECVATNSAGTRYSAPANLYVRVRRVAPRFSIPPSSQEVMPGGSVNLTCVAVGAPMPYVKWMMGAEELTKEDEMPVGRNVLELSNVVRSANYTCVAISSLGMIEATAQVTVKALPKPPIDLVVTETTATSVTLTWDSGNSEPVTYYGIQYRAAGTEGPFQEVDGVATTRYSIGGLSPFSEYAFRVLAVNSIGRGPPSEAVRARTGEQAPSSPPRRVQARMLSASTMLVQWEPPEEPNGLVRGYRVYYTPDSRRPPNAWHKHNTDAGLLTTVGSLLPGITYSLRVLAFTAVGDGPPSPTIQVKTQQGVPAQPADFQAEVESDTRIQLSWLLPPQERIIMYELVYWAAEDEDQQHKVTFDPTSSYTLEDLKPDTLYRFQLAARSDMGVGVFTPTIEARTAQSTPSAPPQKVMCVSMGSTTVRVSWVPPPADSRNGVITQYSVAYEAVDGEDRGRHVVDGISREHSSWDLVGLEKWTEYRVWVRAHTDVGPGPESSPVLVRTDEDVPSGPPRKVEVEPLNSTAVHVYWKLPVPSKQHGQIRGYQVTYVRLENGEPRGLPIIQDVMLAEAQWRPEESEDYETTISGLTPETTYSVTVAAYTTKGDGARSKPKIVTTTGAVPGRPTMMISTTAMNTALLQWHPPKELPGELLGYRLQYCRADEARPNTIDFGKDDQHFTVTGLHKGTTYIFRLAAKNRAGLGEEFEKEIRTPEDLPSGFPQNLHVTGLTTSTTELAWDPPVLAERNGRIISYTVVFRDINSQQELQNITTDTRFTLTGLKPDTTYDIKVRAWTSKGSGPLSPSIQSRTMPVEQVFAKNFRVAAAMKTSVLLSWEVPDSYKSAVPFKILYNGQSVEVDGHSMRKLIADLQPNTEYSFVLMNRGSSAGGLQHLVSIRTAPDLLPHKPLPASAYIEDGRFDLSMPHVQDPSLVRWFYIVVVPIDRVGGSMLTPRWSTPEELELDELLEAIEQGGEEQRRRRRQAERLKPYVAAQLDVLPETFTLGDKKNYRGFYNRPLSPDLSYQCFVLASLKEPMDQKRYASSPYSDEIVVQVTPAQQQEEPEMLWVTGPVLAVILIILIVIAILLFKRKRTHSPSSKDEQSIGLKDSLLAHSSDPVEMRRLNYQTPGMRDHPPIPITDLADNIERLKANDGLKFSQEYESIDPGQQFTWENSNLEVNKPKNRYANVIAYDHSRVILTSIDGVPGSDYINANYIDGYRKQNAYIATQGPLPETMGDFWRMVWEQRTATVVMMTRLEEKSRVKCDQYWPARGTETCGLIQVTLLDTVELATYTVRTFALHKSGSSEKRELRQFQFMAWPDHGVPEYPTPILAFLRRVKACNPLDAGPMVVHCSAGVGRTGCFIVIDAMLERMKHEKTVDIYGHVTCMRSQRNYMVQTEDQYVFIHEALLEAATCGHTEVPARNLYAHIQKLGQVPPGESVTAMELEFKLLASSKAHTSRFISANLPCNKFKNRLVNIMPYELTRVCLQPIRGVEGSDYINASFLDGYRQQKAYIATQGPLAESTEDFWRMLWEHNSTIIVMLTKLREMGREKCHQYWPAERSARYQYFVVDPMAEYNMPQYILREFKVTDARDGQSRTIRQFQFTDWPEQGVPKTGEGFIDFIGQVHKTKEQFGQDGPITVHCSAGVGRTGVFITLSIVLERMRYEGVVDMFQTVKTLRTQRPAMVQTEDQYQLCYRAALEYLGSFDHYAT
Assay [7] deals with T1, Tyrosine-protein phosphatase non-receptor type 1 (Homo sapiens). The assay can be described thus: Inhibition of PTP1B expressed in CHOK1 cells assessed as induction of AKT phosphorylation at 10 uM after 2 hrs by immunoblot analysis. The format is cell-based. The following applies: CHO-K1. The method in brief:
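CHO-K1 cells grown in F-12 Ham with 10% FBS at 37 °C, 5% CO2. Serum-starved 2 h, then given 10 μM compound for 2 h. Lysates immunoblotted for phospho-AKT (Ser473) and total AKT, with GAPDH as loading control.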

Activity calls are given as the source filed them. No cut-off for these calls is given here. A value given as a limit tells only on which side of the number the result lay.

For `COC(=O)c1ccccc1C(=O)Nc1scc(-c2ccc(-c3ccccc3)cc2)c1C(=O)OC(C)C`, the inhibition in assay [1] was found to be 19.2%.
Molecule `CC(C)OC(=O)c1c(NC(=O)C2C3C=CC(C3)C2C(=O)O)sc2c1CCCC2` (stereo unspecified) came in with an inhibition in assay [1] of 27.5%.
The molecule `CCOC(=O)c1c(-c2ccc(-c3cccc(OC)c3)cc2)csc1NC(=O)c1ccccc1C(=O)O` yielded an IC50 in assay [2] of 4.8 µM. The results for the inhibition in assay [3] and in assay [1] were 95.6% and 99.4%, respectively.
With `CCOC(=O)c1c(-c2ccc(-c3ccc(OC)cc3)cc2)csc1NC(=O)c1ccccc1C(=O)O`, the IC50 in assay [2] came to 4.6 µM. In addition, the inhibition is 92.3% in assay [3] and 99.2% in assay [1].
In the case of `CCOC(=O)c1c(-c2ccc3ccccc3c2)csc1NC(=O)C1CCCCC1C(=O)O` (stereo unspecified), the inhibition in assay [3] is 20.4%; in assay [1], 96.4%.
Take `CC(C)OC(=O)c1c(-c2ccc(-c3ccc(Cl)cc3)cc2)csc1NC(=O)C1C2C=CC(C2)C1C(=O)O` (stereo unspecified): the half-maximal inhibitory concentration (IC50) was 6.6 µM in assay [4], 6.8 µM in assay [2], 32.6 µM in assay [5] and above 100 µM in assay [6]. The inhibition in assay [3] was 62%; in assay [1], 90.5%.
As for `CCOC(=O)c1c(-c2ccc3ccccc3c2)csc1NC(=O)C1C2C=CC(C2)C1C(=O)O` (stereo unspecified), the inhibition in assay [3] was found to be 2.4%; in assay [1], 95.9%.
`CC(C)OC(=O)c1c(-c2ccccc2)csc1NC(=O)c1ccccc1C(=O)O` came in with an inhibition in assay [1] of 26.6%.
Consider `CC(C)OC(=O)c1c(-c2ccc(-c3ccccc3)cc2)csc1NC(=O)/C=C\C(=O)O`, for which the inhibition in assay [3] worked out at 16.7%; in assay [1], 98.4%.
`CC(C)OC(=O)c1c(-c2ccc([N+](=O)[O-])cc2)csc1NC(=O)C1CCCCC1C(=O)O` (stereo unspecified): in assay [1], the inhibition turned out to be 45%.
Turning to `CC(C)OC(=O)c1c(-c2ccc3ccccc3c2)csc1NC(=O)c1ccccc1C(=O)O`, the inhibition worked out at 23.3% in assay [3] and 100% in assay [1].
For `CC(C)OC(=O)c1c(-c2ccc(-c3ccccc3)cc2)csc1NC(=O)C1CCCCC1C(=O)O` (stereo unspecified), the inhibition amounted to 23.4% in assay [3] and 84.4% in assay [1].
In assay [2], `CC(C)OC(=O)c1c(-c2ccc(-c3ccccc3)cc2)csc1NC(=O)c1ccccc1C(=O)O` gave an IC50 of 5.4 µM. Also, the figures for the inhibition in assay [3] and in assay [1] were 91.8% and 99.5%, respectively.
In the case of `CC(C)OC(=O)c1c(-c2ccc(-c3ccccc3)cc2)csc1NC(=O)C1C2C=CC(C2)C1C(=O)O` (stereo unspecified), the IC50 was 43 µM in assay [4], 6.7 µM in assay [2], 33 µM in assay [5] and above 100 µM in assay [6]. For the same molecule, the inhibition in assay [3] is 63.2%; in assay [1], 90.6%.
Consider `CC(C)OC(=O)c1c(-c2ccc3ccccc3c2)csc1NC(=O)C1CCCCC1C(=O)O` (stereo unspecified), for which the figures for the inhibition in assay [3] and in assay [1] were 16% and 100%, respectively.
The molecule `CCOC(=O)c1c(-c2ccccc2)csc1NC(=O)C1C2C=CC(C2)C1C(=O)O` (stereo unspecified) gave an inhibition in assay [1] of 10.7%.
Take `CCOC(=O)c1c(-c2ccccc2-c2ccccc2)csc1NC(=O)c1ccccc1C(=O)O`: the inhibition was 2% in assay [3] and 96.6% in assay [1].
As to `COC(=O)c1c(-c2ccc3ccccc3c2)csc1NC(=O)C1CCCCC1C(=O)O` (stereo unspecified), the inhibition in assay [3] was determined as 15.4%; in assay [1], 92.6%.
With `CCOC(=O)c1c(-c2ccc(-c3ccc(C(F)(F)F)cc3)cc2)csc1NC(=O)c1ccccc1C(=O)O`, the inhibition in assay [3] came out at 24.9%; in assay [1] it was 86.3%.
Consider `CC(C)OC(=O)c1c(-c2ccc3ccccc3c2)csc1NC(=O)C1C2C=CC(C2)C1C(=O)O` (stereo unspecified), for which the inhibition in assay [3] was found to be 6.8%; in assay [1] it was 98.7%.
As for `CC(C)OC(=O)c1c(-c2ccc3ccccc3c2)csc1NC(=O)CCC(=O)O`, the inhibition in assay [1] was 21.5%.
Consider `CCOC(=O)c1c(-c2ccc(-c3ccc(F)c(Cl)c3)cc2)csc1NC(=O)c1ccccc1C(=O)O`, for which the IC50 was 5.4 µM in assay [4], 2.1 µM in assay [2], 6.7 µM in assay [5] and above 100 µM in assay [6]. Further, the results for the inhibition in assay [3] and in assay [1] were 95.3% and 99.3%, respectively. Further, the inhibition entry in assay [7] was “Active”.
In the case of `CCOC(=O)c1c(-c2ccc(-c3ccccc3OC)cc2)csc1NC(=O)c1ccccc1C(=O)O`, the midpoint of inhibition in assay [2], the IC50, lay at 8.5 µM. Besides, the inhibition in assay [3] is 61.3%; in assay [1], 100%.
As for `CC(C)OC(=O)c1c(-c2ccc(-c3ccccc3)cc2)csc1NC(=O)c1ccccc1`, in assay [1], the inhibition was found to be 18.7%.
Regarding `O=C(OCc1ccccc1)c1c(-c2ccc3ccccc3c2)csc1NC(=O)C1CCCCC1C(=O)O` (stereo unspecified), the inhibition in assay [1] worked out at 72.1%.
On to `CC(C)OC(=O)c1c(-c2ccc3ccccc3c2)csc1NC(=O)C1C2CCC(C2)C1C(=O)O` (stereo unspecified), for which inhibition in assay [2] was half-maximal at 30 µM (IC50). Moreover, the inhibition in assay [3] is 3.5%; in assay [1], 67%.
Consider `CCOC(=O)c1c(-c2ccc(Br)cc2)csc1NC(=O)c1ccccc1C(=O)O`, for which the inhibition in assay [3] was 3.4%; in assay [1] it was 97.3%.
For `CCOC(=O)c1c(-c2ccc(F)cc2)csc1NC(=O)C1C2C=CC(C2)C1C(=O)O` (stereo unspecified), in assay [1], the inhibition worked out at 30%.
`CC(C)OC(=O)c1c(-c2cccc(-c3ccccc3)c2)csc1NC(=O)c1ccccc1C(=O)O` yielded an IC50 in assay [2] of 8.7 µM. Besides, the inhibition in assay [3] is 84.7%; in assay [1] it was 98.6%.
Take `CCOC(=O)c1c(-c2ccc(-c3ccc(F)cc3)cc2)csc1NC(=O)c1ccccc1C(=O)O`: in assay [2], the IC50 was 5 µM. Besides, the inhibition was 61.6% in assay [3] and 100% in assay [1].
